Measured values: ChEMBL document CHEMBL1129264, “Mercaptoacyl dipeptides as orally active dual inhibitors of angiotensin-converting enzyme and neutral endopeptidase” (1996)

Tests used:
Assay type in all cases: organism-based
[1] = target: T1, Angiotensin-converting enzyme (Rattus norvegicus) (UniProt P47820); test: Compound was tested for plasma inhibition of Angiotensin I converting enzyme activity in the conscious rat. Expressed as Inhibition of AI pressor response at 2 hr at a dose of 14.1 mg/kg po; design: dose 14.1 mg/kg
T1 sequence (whole entry): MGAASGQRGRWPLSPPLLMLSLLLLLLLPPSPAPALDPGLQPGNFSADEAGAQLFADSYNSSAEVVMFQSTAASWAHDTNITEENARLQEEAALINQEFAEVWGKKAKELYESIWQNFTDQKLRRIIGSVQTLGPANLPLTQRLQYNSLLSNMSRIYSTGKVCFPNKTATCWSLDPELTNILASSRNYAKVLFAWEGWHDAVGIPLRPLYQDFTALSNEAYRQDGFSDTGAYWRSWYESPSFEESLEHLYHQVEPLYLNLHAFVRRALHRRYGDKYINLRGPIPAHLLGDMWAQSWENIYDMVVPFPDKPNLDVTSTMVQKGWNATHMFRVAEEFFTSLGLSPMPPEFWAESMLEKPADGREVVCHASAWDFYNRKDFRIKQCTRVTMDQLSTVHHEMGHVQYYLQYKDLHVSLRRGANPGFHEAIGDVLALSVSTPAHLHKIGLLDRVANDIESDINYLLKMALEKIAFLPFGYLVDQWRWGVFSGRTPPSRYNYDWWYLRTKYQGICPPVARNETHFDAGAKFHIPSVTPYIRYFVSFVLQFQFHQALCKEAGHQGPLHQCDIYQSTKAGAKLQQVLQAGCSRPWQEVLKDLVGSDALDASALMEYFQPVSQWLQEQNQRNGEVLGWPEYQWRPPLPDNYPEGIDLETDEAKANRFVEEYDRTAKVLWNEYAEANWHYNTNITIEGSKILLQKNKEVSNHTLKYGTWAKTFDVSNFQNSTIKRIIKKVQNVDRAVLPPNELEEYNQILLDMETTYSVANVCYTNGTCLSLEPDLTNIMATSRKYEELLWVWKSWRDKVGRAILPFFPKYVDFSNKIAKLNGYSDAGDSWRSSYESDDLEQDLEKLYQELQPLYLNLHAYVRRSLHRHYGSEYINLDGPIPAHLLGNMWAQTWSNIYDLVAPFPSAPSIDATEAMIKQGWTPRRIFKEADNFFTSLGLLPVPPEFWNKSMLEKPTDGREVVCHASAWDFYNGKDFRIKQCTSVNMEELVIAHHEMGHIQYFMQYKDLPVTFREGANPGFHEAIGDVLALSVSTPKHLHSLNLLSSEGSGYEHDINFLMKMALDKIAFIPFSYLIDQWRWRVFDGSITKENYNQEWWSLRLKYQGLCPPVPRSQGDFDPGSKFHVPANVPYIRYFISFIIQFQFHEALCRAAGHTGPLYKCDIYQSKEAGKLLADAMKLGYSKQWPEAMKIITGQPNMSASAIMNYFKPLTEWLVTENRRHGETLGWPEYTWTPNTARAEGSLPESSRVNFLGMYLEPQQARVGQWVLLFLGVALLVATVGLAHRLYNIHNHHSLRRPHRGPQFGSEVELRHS
Summary of the method: (§1)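 Male conscious normotensive Sprague-Dawley rats (275-390 g), given femoral arterial and venous catheters under methohexital sodium (75 mg/kg ip) anesthesia. Next day, pressor responses to three angiotensin-I challenges (300 ng/kg iv) recorded by direct arterial pressure. Compound then dosed orally, and AI challenge repeated at set times. Each post-dose response compared with the mean of the three baseline responses, giving % inhibition.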

[2] = target: T1, Angiotensin-converting enzyme (Rattus norvegicus); test: Compound was tested for plasma inhibition of Angiotensin I converting enzyme activity in the conscious rat. Expressed as Inhibition of AI pressor response at 1 hr at a dose of 14.1 mg/kg po; design: dose 14.1 mg/kg; summary of the method: as §1
[3] = target: T1, Angiotensin-converting enzyme (Rattus norvegicus); test: Compound was tested for plasma inhibition of Angiotensin I converting enzyme activity in the conscious rat. Expressed as Inhibition of AI pressor response at 2 hr at a dose of 13.8 mg/kg po; design: dose 13.8 mg/kg; summary of the method: as §1
[4] = target: T1, Angiotensin-converting enzyme (Rattus norvegicus); test: Compound was tested for plasma inhibition of Angiotensin I converting enzyme activity in the conscious rat. Expressed as Inhibition of AI pressor response at 1 hr at a dose of 13.8 mg/kg po; design: dose 13.8 mg/kg; summary of the method: as §1
[5] = target: T1, Angiotensin-converting enzyme (Rattus norvegicus); test: Compound was tested for plasma inhibition of Angiotensin I converting enzyme activity in the conscious rat. Expressed as Inhibition of AI pressor response at 6 hr at a dose of 13.8 mg/kg po; design: dose 13.8 mg/kg
Summary of the method: (§2)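 Male conscious normotensive Sprague-Dawley rats (275-390 g), prepared under methohexital sodium (75 mg/kg ip) with femoral arterial and venous catheters. The next day, pressor responses to three angiotensin-I challenges (300 ng/kg iv) were recorded. Compound was then given orally and angiotensin-I challenges were repeated at set times. Percent inhibition is relative to the mean of the three baseline responses.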

[6] = target: T1, Angiotensin-converting enzyme (Rattus norvegicus); test: Compound was tested for plasma inhibition of Angiotensin I converting enzyme activity in the conscious rat. Expressed as Inhibition of AI pressor response at 4 hr at a dose of 13.8 mg/kg po; design: dose 13.8 mg/kg; summary of the method: as §2
[7] = target: T1, Angiotensin-converting enzyme (Rattus norvegicus); test: Compound was tested for plasma inhibition of Angiotensin I converting enzyme activity in the conscious rat. Expressed as Inhibition of AI pressor response at 2 hr at a dose of 13.4 mg/kg po; design: dose 13.4 mg/kg; summary of the method: as §1
[8] = target: T1, Angiotensin-converting enzyme (Rattus norvegicus); test: Compound was tested for plasma inhibition of Angiotensin I converting enzyme activity in the conscious rat. Expressed as Inhibition of AI pressor response at 6 hr at a dose of 13.4 mg/kg po; design: dose 13.4 mg/kg; summary of the method: as §2
[9] = target: T1, Angiotensin-converting enzyme (Rattus norvegicus); test: Compound was tested for plasma inhibition of Angiotensin I converting enzyme activity in the conscious rat. Expressed as Inhibition of AI pressor response at 4 hr at a dose of 13.4 mg/kg po; design: dose 13.4 mg/kg; summary of the method: as §2
[10] = target: T1, Angiotensin-converting enzyme (Rattus norvegicus); test: Compound was tested for plasma inhibition of Angiotensin I converting enzyme activity in the conscious rat. Expressed as Inhibition of AI pressor response at 1 hr at a dose of 13.4 mg/kg po; design: dose 13.4 mg/kg; summary of the method: as §1
[11] = target: T1, Angiotensin-converting enzyme (Rattus norvegicus); test: Compound was tested for plasma inhibition of Angiotensin I converting enzyme activity in the conscious rat. Expressed as Inhibition of AI pressor response at 4 hr at a dose of 12.5 mg/kg po; design: dose 12.5 mg/kg; summary of the method: as §1
[12] = target: T1, Angiotensin-converting enzyme (Rattus norvegicus); test: Compound was tested for plasma inhibition of Angiotensin I converting enzyme activity in the conscious rat. Expressed as Inhibition of AI pressor response at 6 hr at a dose of 12.5 mg/kg po; design: dose 12.5 mg/kg; summary of the method: as §2
[13] = target: T1, Angiotensin-converting enzyme (Rattus norvegicus); test: Compound was tested for plasma inhibition of Angiotensin I converting enzyme activity in the conscious rat. Expressed as Inhibition of AI pressor response at 1 hr at a dose of 12.5 mg/kg po; design: dose 12.5 mg/kg; summary of the method: as §1
[14] = target: T1, Angiotensin-converting enzyme (Rattus norvegicus); test: Compound was tested for plasma inhibition of Angiotensin I converting enzyme activity in the conscious rat. Expressed as Inhibition of AI pressor response at 2 hr at a dose of 12.5 mg/kg po; design: dose 12.5 mg/kg; summary of the method: as §1
[15] = target: T1, Angiotensin-converting enzyme (Rattus norvegicus); test: Compound was tested for plasma inhibition of Angiotensin I converting enzyme activity in the conscious rat. Expressed as Inhibition of AI pressor response at 6 hr at a dose of 12 mg/kg po; design: dose 12 mg/kg; summary of the method: as §2
[16] = target: T1, Angiotensin-converting enzyme (Rattus norvegicus); test: Compound was tested for plasma inhibition of Angiotensin I converting enzyme activity in the conscious rat. Expressed as Inhibition of AI pressor response at 4 hr at a dose of 12 mg/kg po; design: dose 12 mg/kg; summary of the method: as §1
[17] = target: T1, Angiotensin-converting enzyme (Rattus norvegicus); test: Compound was tested for plasma inhibition of Angiotensin I converting enzyme activity in the conscious rat. Expressed as Inhibition of AI pressor response at 2 hr at a dose of 12 mg/kg po; design: dose 12 mg/kg; summary of the method: as §1
[18] = target: T1, Angiotensin-converting enzyme (Rattus norvegicus); test: Compound was tested for plasma inhibition of Angiotensin I converting enzyme activity in the conscious rat. Expressed as Inhibition of AI pressor response at 1 hr at a dose of 12 mg/kg po; design: dose 12 mg/kg; summary of the method: as §1

CCCCOC(=O)[C@H](Cc1ccc(O)cc1)NC(=O)C1(NC(=O)[C@H](SC(=O)C2CCCCC2)C(C)C)CCCC1
inhibition [1]: 8%
inhibition [2]: -3%

CCOC(=O)[C@H](Cc1ccc(O)cc1)NC(=O)C1(NC(=O)[C@H](SC(=O)CN2CCOCC2)C(C)C)CCCC1
inhibition [3]: 60%
inhibition [4]: 54%
inhibition [5]: 28%
inhibition [6]: 40%

CCOC(=O)[C@H](Cc1ccc(OC(=O)C(C)C)cc1)NC(=O)C1(NC(=O)[C@H](SC(C)=O)C(C)C)CCCC1
inhibition [7]: 75%
inhibition [8]: 46%
inhibition [9]: 63%
inhibition [10]: 73%

CCOC(=O)[C@H](Cc1ccc(O)cc1)NC(=O)C1(NC(=O)[C@H](SC(=O)COC)C(C)C)CCCC1
inhibition [11]: 70%
inhibition [12]: 34%
inhibition [13]: 81%
inhibition [14]: 77%

C=CCOC(=O)[C@H](Cc1ccc(O)cc1)NC(=O)C1(NC(=O)[C@H](SC(C)=O)C(C)C)CCCC1
inhibition [15]: 59%
inhibition [16]: 67%
inhibition [17]: 75%
inhibition [18]: 68%
